Data as given in ChEMBL document CHEMBL1649253, “New approach for drug susceptibility testing: monitoring the stress response of mycobacteria” (2009).
In brackets after ≈: the same amount, converted by molar mass.

Legend:
Format in all cases: functional
[1] = test system: Mycobacterium tuberculosis; experiment: Antibacterial activity against isoniazid-resistant Mycobacterium tuberculosis H37Ra
Procedure, shortened: (§1)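 Broth microdilution in supplemented 7H9 (complete) medium with twofold drug dilutions. Inoculum 10^6 CFU/ml from cultures grown at 37°C to mid- or late-log phase. Incubated 21 days at 37°C, then turbidity inspected by eye against drug-free controls. MIC is the lowest concentration with no visible growth.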

[2] = test system: Mycobacterium tuberculosis; experiment: Antibacterial activity against pyrazinamide-resistant Mycobacterium tuberculosis H37Ra; procedure, shortened: as §1
[3] = test system: Mycobacterium tuberculosis; experiment: Antibacterial activity against ethambutol-resistant Mycobacterium tuberculosis H37Ra; procedure, shortened: as §1
[4] = test system: Mycobacterium tuberculosis; experiment: Antibacterial activity against rifampin-resistant Mycobacterium tuberculosis H37Ra; procedure, shortened: as §1

CC[C@@H](CO)NCCN[C@@H](CC)CO [ETHAMBUTOL]
MIC [1]: 5 µg/mL (≈ 24.5 µM) | MIC [2]: 5 µg/mL (≈ 24.5 µM) | MIC [3]: > 400 µg/mL | MIC [4]: 5 µg/mL (≈ 24.5 µM)

NNC(=O)c1ccncc1 [ISONIAZID]
MIC [1]: > 16 µg/mL | MIC [2]: 0.2 µg/mL (≈ 1.46 µM) | MIC [3]: 0.2 µg/mL (≈ 1.46 µM) | MIC [4]: 0.2 µg/mL (≈ 1.46 µM)

NC(=O)c1cnccn1 [PYRAZINAMIDE]
MIC [1]: 50 µg/mL (≈ 406 µM) | MIC [2]: > 4000 µg/mL | MIC [3]: 50 µg/mL (≈ 406 µM) | MIC [4]: 50 µg/mL (≈ 406 µM)

CO[C@H]1/C=C/O[C@@]2(C)Oc3c(C)c(O)c4c(O)c(c(/C=N/N5CCN(C)CC5)c(O)c4c3C2=O)NC(=O)/C(C)=C\C=C\[C@H](C)[C@H](O)[C@@H](C)[C@@H](O)[C@@H](C)[C@H](OC(C)=O)[C@@H]1C [RIFAMPIN]
MIC [1]: 0.2 µg/mL (≈ 0.243 µM) | MIC [2]: 0.2 µg/mL (≈ 0.243 µM) | MIC [3]: 0.2 µg/mL (≈ 0.243 µM) | MIC [4]: 16 µg/mL (≈ 19.4 µM)
